Test results published in ChEMBL document CHEMBL5058577, “EUbOPEN Chemogenomics Library 2 (Multiplex)” (2022).

Test system: HEK-293T
Test: Multiplex assay against HEK293T
Assay type: toxicity, cell-based
Settings: human
Method in brief: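 On a CQ1 microscope at 37°C and 5% CO2, live cells were imaged after compound addition. They had been stained at seeding with Hoechst33342, BioTracker Green Microtubule Cytoskeleton Dye, MitoTracker Red and Annexin V Alexa Fluor 680. CellPathfinder machine-learning gating assigned cells to Hoechst high-intensity objects or normal cells, normal cells to healthy, pyknosed or fragmented nuclei, and pyknosed cells to mitotic or apoptotic. Tubulin, mitochondrial-mass and membrane-permeability phenotypes are per cents of healthy-nucleus cells.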

[1] = 12 h, 1 µM, compound concentration 1 uM, replicate 1
[2] = 12 h, 1 µM, compound concentration 1 uM, replicate 2
[3] = 12 h, 10 µM, compound concentration 10 uM, replicate 1
[4] = 12 h, 10 µM, compound concentration 10 uM, replicate 2
[5] = 24 h, 1 µM, compound concentration 1 uM, replicate 1
[6] = 24 h, 1 µM, compound concentration 1 uM, replicate 2
[7] = 24 h, 10 µM, compound concentration 10 uM, replicate 1
[8] = 24 h, 10 µM, compound concentration 10 uM, replicate 2
[9] = 48 h, 1 µM, compound concentration 1 uM, replicate 1
[10] = 48 h, 1 µM, compound concentration 1 uM, replicate 2
[11] = 48 h, 10 µM, compound concentration 10 uM, replicate 1
[12] = 48 h, 10 µM, compound concentration 10 uM, replicate 2

CC[C@@H](C)Nc1nc(C)nc2c(-c3ccc(OC)nc3C)c(C)nn12 [PEXACERFONT]
Population Apoptotic (%) [1]: 33%
Population Fragmented Nuclei (%) [1]: 7%
Population Healthy Nuclei (%) [1]: 79%
Population Hoechst High Intensity Objects (%) [1]: 6%
Population Membrane Permeable-Phenotype (%) [1]: 0%
Population Mitochondria Different-Phenotype (%) [1]: 45%
Population Mitotic Cells (%) [1]: 66%
Population Normal (%) [1]: 93%
Population Pyknosed Nuclei (%) [1]: 13%
Population Tubulin-Different-Phenotype (%) [1]: 34%
Total Cell Count [1]: 399
Population Apoptotic (%) [2]: 47%
Population Fragmented Nuclei (%) [2]: 5%
Population Healthy Nuclei (%) [2]: 82%
Population Hoechst High Intensity Objects (%) [2]: 8%
Population Mitochondria Different-Phenotype (%) [2]: 61%
Population Mitotic Cells (%) [2]: 52%
Population Normal (%) [2]: 91%
Population Pyknosed Nuclei (%) [2]: 11%
Population Tubulin-Different-Phenotype (%) [2]: 31%
Total Cell Count [2]: 314
Population Apoptotic (%) [3]: 38%
Population Fragmented Nuclei (%) [3]: 6%
Population Healthy Nuclei (%) [3]: 75%
Population Hoechst High Intensity Objects (%) [3]: 8%
Population Membrane Permeable-Phenotype (%) [3]: 0%
Population Mitochondria Different-Phenotype (%) [3]: 59%
Population Mitotic Cells (%) [3]: 61%
Population Normal (%) [3]: 91%
Population Pyknosed Nuclei (%) [3]: 17%
Population Tubulin-Different-Phenotype (%) [3]: 54%
Total Cell Count [3]: 451
Population Apoptotic (%) [4]: 41%
Population Fragmented Nuclei (%) [4]: 9%
Population Healthy Nuclei (%) [4]: 74%
Population Hoechst High Intensity Objects (%) [4]: 11%
Population Membrane Permeable-Phenotype (%) [4]: 1%
Population Mitochondria Different-Phenotype (%) [4]: 75%
Population Mitotic Cells (%) [4]: 58%
Population Normal (%) [4]: 88%
Population Pyknosed Nuclei (%) [4]: 16%
Population Tubulin-Different-Phenotype (%) [4]: 55%
Total Cell Count [4]: 321
Population Apoptotic (%) [5]: 24%
Population Fragmented Nuclei (%) [5]: 8%
Population Healthy Nuclei (%) [5]: 79%
Population Hoechst High Intensity Objects (%) [5]: 3%
Population Membrane Permeable-Phenotype (%) [5]: 0%
Population Mitochondria Different-Phenotype (%) [5]: 26%
Population Mitotic Cells (%) [5]: 75%
Population Normal (%) [5]: 96%
Population Pyknosed Nuclei (%) [5]: 11%
Population Tubulin-Different-Phenotype (%) [5]: 21%
Total Cell Count [5]: 508
Population Apoptotic (%) [6]: 45%
Population Fragmented Nuclei (%) [6]: 13%
Population Healthy Nuclei (%) [6]: 76%
Population Hoechst High Intensity Objects (%) [6]: 7%
Population Mitochondria Different-Phenotype (%) [6]: 34%
Population Mitotic Cells (%) [6]: 54%
Population Normal (%) [6]: 92%
Population Pyknosed Nuclei (%) [6]: 9%
Population Tubulin-Different-Phenotype (%) [6]: 15%
Total Cell Count [6]: 387
Population Apoptotic (%) [7]: 37%
Population Fragmented Nuclei (%) [7]: 6%
Population Healthy Nuclei (%) [7]: 79%
Population Hoechst High Intensity Objects (%) [7]: 7%
Population Membrane Permeable-Phenotype (%) [7]: 1%
Population Mitochondria Different-Phenotype (%) [7]: 46%
Population Mitotic Cells (%) [7]: 62%
Population Normal (%) [7]: 92%
Population Pyknosed Nuclei (%) [7]: 14%
Population Tubulin-Different-Phenotype (%) [7]: 52%
Total Cell Count [7]: 612
Population Apoptotic (%) [8]: 33%
Population Fragmented Nuclei (%) [8]: 7%
Population Healthy Nuclei (%) [8]: 78%
Population Hoechst High Intensity Objects (%) [8]: 13%
Population Membrane Permeable-Phenotype (%) [8]: 0%
Population Mitochondria Different-Phenotype (%) [8]: 70%
Population Mitotic Cells (%) [8]: 66%
Population Normal (%) [8]: 86%
Population Tubulin-Different-Phenotype (%) [8]: 48%
Total Cell Count [8]: 371
Population Apoptotic (%) [9]: 26%
Population Fragmented Nuclei (%) [9]: 12%
Population Healthy Nuclei (%) [9]: 80%
Population Hoechst High Intensity Objects (%) [9]: 2%
Population Membrane Permeable-Phenotype (%) [9]: 0%
Population Mitochondria Different-Phenotype (%) [9]: 22%
Population Mitotic Cells (%) [9]: 73%
Population Normal (%) [9]: 97%
Population Pyknosed Nuclei (%) [9]: 7%
Population Tubulin-Different-Phenotype (%) [9]: 20%
Total Cell Count [9]: 816
Population Apoptotic (%) [10]: 41%
Population Fragmented Nuclei (%) [10]: 10%
Population Membrane Permeable-Phenotype (%) [10]: 1%
Population Mitochondria Different-Phenotype (%) [10]: 27%
Population Mitotic Cells (%) [10]: 58%
Population Pyknosed Nuclei (%) [10]: 9%
Population Tubulin-Different-Phenotype (%) [10]: 19%
Total Cell Count [10]: 520
Population Apoptotic (%) [11]: 40%
Population Fragmented Nuclei (%) [11]: 13%
Population Healthy Nuclei (%) [11]: 77%
Population Hoechst High Intensity Objects (%) [11]: 7%
Population Membrane Permeable-Phenotype (%) [11]: 1%
Population Mitochondria Different-Phenotype (%) [11]: 45%
Population Mitotic Cells (%) [11]: 59%
Population Normal (%) [11]: 92%
Population Pyknosed Nuclei (%) [11]: 9%
Population Tubulin-Different-Phenotype (%) [11]: 38%
Total Cell Count [11]: 692
Population Fragmented Nuclei (%) [12]: 10%
Population Healthy Nuclei (%) [12]: 72%
Population Hoechst High Intensity Objects (%) [12]: 18%
Population Membrane Permeable-Phenotype (%) [12]: 0%
Population Mitochondria Different-Phenotype (%) [12]: 53%
Population Mitotic Cells (%) [12]: 60%
Population Normal (%) [12]: 81%
Population Pyknosed Nuclei (%) [12]: 17%
Population Tubulin-Different-Phenotype (%) [12]: 36%
Total Cell Count [12]: 390
